Measured values published in ChEMBL document CHEMBL2429818, “Recognition of HIV-TAR RNA using neomycin-benzimidazole conjugates” (Bioorg Med Chem Lett, 2013).
pIC50: −log10 of the molar value. Active and inactive are the calls of the source. No cut-off for these calls is given here.

Columns and labels:
Nucleic Acid [1] = assay: Displacement of ethidium bromide from HIV TAR RNA by fluorescent intercalator displacement assay; assay type: nucleic-acid assay, Human immunodeficiency virus
Summary of the method: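 TAR RNA prebound with ethidium bromide, then titrated successively with ligand to displace the intercalator. The resulting binding isotherm was analysed for DC50, the ligand concentration displacing 50% of bound dye.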

Nucleic Acid [2] = assay: Thermal stabilization of HIV TAR RNA assessed as change in melting temperature at 1:1 ligand to RNA ratio by UV-vis spectrophotometric analysis; assay type: nucleic-acid assay; conditions: Human immunodeficiency virus
Nucleic Acid [3] = assay: Displacement of fluorescein and rhodamine-labeled TAT peptide from HIV TAR RNA by FRET assay; assay type: nucleic-acid assay, Human immunodeficiency virus
Summary of the method: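 Tat peptide carrying fluorescein/rhodamine FRET pair mixed 1:1 with TAR RNA (100 nM each) in 50 mM Tris, 20 mM KCl, pH 7.4. Complex titrated with ligand until fluorescence stopped changing; displacement read as loss of fluorescein emission. Isotherm fitted to a dose-response curve to give IC50, the level displacing 50% of bound peptide.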

Nucleic Acid [4] = assay: Binding affinity to HIV TAR RNA at 1.6 equiv after 5 mins by circular dichroism analysis; assay type: nucleic-acid assay; conditions: Human immunodeficiency virus
Summary of the method: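 TAR RNA titrated serially with ligand in small increments; after each addition the complex was stirred and equilibrated 5 min before recording the CD spectrum (average of three scans). Buffer 10 mM sodium cacodylate, 0.5 mM EDTA, 100 mM KCl, pH 6.8, at 20 °C.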

[5] = Displacement of fluorescein-labeled REV peptide from HIV RRE RNA after 1 hr by fluorescence polarization assay; set-up: species or system Human immunodeficiency virus

SMILES	DC50 (Nucleic Acid [1]) [nM]	ΔTm (Nucleic Acid [2]) [°C]	pIC50 (Nucleic Acid [3])	Activity (Nucleic Acid [4])	pIC50 [5]
CN1CCN(c2ccc3nc(-c4ccc(OCc5cn(Cn6cc(CCCCc7cn(C[C@H]8O[C@@H](O[C@@H]9[C@@H](O)[C@H](N)C[C@H](N)[C@H]9O[C@H]9O[C@H](CN)[C@@H](O)[C@H](O)[C@H]9N)[C@H](O)[C@@H]8O[C@H]8O[C@@H](CN)[C@@H](O)[C@H](O)[C@H]8N)nn7)nn6)nn5)cc4)[nH]c3c2)CC1	184	2.5	6.39	–	–
CN1CCN(c2ccc3nc(-c4ccc(OCCn5cc(CCCCCCc6cn(C[C@H]7O[C@@H](O[C@@H]8[C@@H](O)[C@H](N)C[C@H](N)[C@H]8O[C@H]8O[C@H](CN)[C@@H](O)[C@H](O)[C@H]8N)[C@H](O)[C@@H]7O[C@H]7O[C@@H](CN)[C@@H](O)[C@H](O)[C@H]7N)nn6)nn5)cc4)[nH]c3c2)CC1	81	5.4	6.02	–	–
CN1CCN(c2ccc3nc(-c4ccc(OCc5cn(CCCCCCCCCCn6cc(CCCCc7cn(C[C@H]8O[C@@H](O[C@@H]9[C@@H](O)[C@H](N)C[C@H](N)[C@H]9O[C@H]9O[C@H](CN)[C@@H](O)[C@H](O)[C@H]9N)[C@H](O)[C@@H]8O[C@H]8O[C@@H](CN)[C@@H](O)[C@H](O)[C@H]8N)nn7)nn6)nn5)cc4)[nH]c3c2)CC1	180	4	5.86	–	–
CN1CCN(c2ccc3nc(-c4ccc(OCc5cn(CCCCCCn6cc(CCCCc7cn(C[C@H]8O[C@@H](O[C@@H]9[C@@H](O)[C@H](N)C[C@H](N)[C@H]9O[C@H]9O[C@H](CN)[C@@H](O)[C@H](O)[C@H]9N)[C@H](O)[C@@H]8O[C@H]8O[C@@H](CN)[C@@H](O)[C@H](O)[C@H]8N)nn7)nn6)nn5)cc4)[nH]c3c2)CC1	200	3.8	5.86	–	–
C#CCOc1ccc(-c2nc3ccc(N4CCN(C)CC4)cc3[nH]2)cc1	–	1	–	–	–
CN1CCN(c2ccc3nc(-c4ccc(OCCn5cc(COCc6cn(C[C@H]7O[C@@H](O[C@@H]8[C@@H](O)[C@H](N)C[C@H](N)[C@H]8O[C@H]8O[C@H](CN)[C@@H](O)[C@H](O)[C@H]8N)[C@H](O)[C@@H]7O[C@H]7O[C@@H](CN)[C@@H](O)[C@H](O)[C@H]7N)nn6)nn5)cc4)[nH]c3c2)CC1	78	3	5.89	–	–
CN1CCN(c2ccc3nc(-c4ccc(OCc5cn(CCCCCn6cc(CCCCc7cn(C[C@H]8O[C@@H](O[C@@H]9[C@@H](O)[C@H](N)C[C@H](N)[C@H]9O[C@H]9O[C@H](CN)[C@@H](O)[C@H](O)[C@H]9N)[C@H](O)[C@@H]8O[C@H]8O[C@@H](CN)[C@@H](O)[C@H](O)[C@H]8N)nn7)nn6)nn5)cc4)[nH]c3c2)CC1	150	2.1	6.07	–	–
CN1CCN(c2ccc3nc(-c4ccc(OCCn5cc(CCCc6cn(C[C@H]7O[C@@H](O[C@@H]8[C@@H](O)[C@H](N)C[C@H](N)[C@H]8O[C@H]8O[C@H](CN)[C@@H](O)[C@H](O)[C@H]8N)[C@H](O)[C@@H]7O[C@H]7O[C@@H](CN)[C@@H](O)[C@H](O)[C@H]7N)nn6)nn5)cc4)[nH]c3c2)CC1	140	4.1	6.29	–	–
NC[C@@H]1O[C@H](O[C@H]2[C@@H](O)[C@H](O[C@@H]3[C@@H](O)[C@H](N)C[C@H](N)[C@H]3O[C@H]3O[C@H](CN)[C@@H](O)[C@H](O)[C@H]3N)O[C@@H]2CO)[C@H](N)[C@@H](O)[C@@H]1O [FRAMYCETIN]	–	2	5.83	–	–
CN1CCN(c2ccc3nc(-c4ccc(OCc5cn(C[C@H]6O[C@@H](O[C@@H]7[C@@H](O)[C@H](N)C[C@H](N)[C@H]7O[C@H]7O[C@H](CN)[C@@H](O)[C@H](O)[C@H]7N)[C@H](O)[C@@H]6O[C@H]6O[C@@H](CN)[C@@H](O)[C@H](O)[C@H]6N)nn5)cc4)[nH]c3c2)CC1	33	5.6	6.57	Active	6.11
CN1CCN(c2ccc3nc(-c4ccc(OCCn5cc(CCc6cn(C[C@H]7O[C@@H](O[C@@H]8[C@@H](O)[C@H](N)C[C@H](N)[C@H]8O[C@H]8O[C@H](CN)[C@@H](O)[C@H](O)[C@H]8N)[C@H](O)[C@@H]7O[C@H]7O[C@@H](CN)[C@@H](O)[C@H](O)[C@H]7N)nn6)nn5)cc4)[nH]c3c2)CC1	83	3.4	6.47	–	–
CN1CCN(c2ccc3nc(-c4ccc(OCCn5cc(-c6ccc(-c7cn(C[C@H]8O[C@@H](O[C@@H]9[C@@H](O)[C@H](N)C[C@H](N)[C@H]9O[C@H]9O[C@H](CN)[C@@H](O)[C@H](O)[C@H]9N)[C@H](O)[C@@H]8O[C@H]8O[C@@H](CN)[C@@H](O)[C@H](O)[C@H]8N)nn7)cc6)nn5)cc4)[nH]c3c2)CC1	180	3	6.42	–	–
